Here are results for one compound from ChEMBL document CHEMBL4020794, “Inhibition of phosphatidylinositol-3-kinase by the furanosesquiterpenoid hibiscone C” (Bioorg Med Chem Lett, 2017).

The test system of test [1] is T-cell. As to the kind of experiment: Antiproliferative activity against C57BL/6 mouse T cells at […] after 18 hrs by trypan blue assay. Type of test: functional, cell-based. In outline:
(§1)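 Activated T cells in growth (not IL-2 starved) culture, duplicate samples, given DMSO vehicle or compound at the indicated doses. Followed over 24 h. At set time points, cells counted for proliferation and viability scored by trypan blue exclusion.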

The subject of test [2] is T-cell. The experiment in a line: Cytotoxicity against C57BL/6 mouse T cells assessed as reduction in cell viability at 100 uM after 24 hrs by trypan blue assay. Type of test: functional, cell-based. The essentials: as §1
The species entered for test [3] is Mus musculus. As to the kind of experiment: Competitive inhibition of PI3K in C57BL/6 mouse T cells assessed as decrease in Akt phosphorylation at 100 uM after 1 to 3 hrs by Western blot analysis. Type of test: cell-based. The essentials:
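Growing activated T cells, not starved of IL-2, exposed to 100 µM compound or DMSO vehicle for the indicated times. Phospho-Akt detected by Western blot, actin as loading control. Three independent experiments.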
A general note: A western blot detects proteins with antibodies after separation by electrophoresis.

The species named for test [4] is Mus musculus. The experiment in a line: Inhibition of PI3K in C57BL/6 mouse IL2 starved T cells assessed as decrease in IL-2 restimulated Akt phosphorylation at 100 uM preincubated for 30 mins followed by recombinant human IL-2 addition measured after 1 to 3 hrs by Western blot analysis. In outline:
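Activated T cells deprived of IL-2 overnight, pretreated 30 min with 100 µM compound or DMSO vehicle, then stimulated with 1000 U/mL recombinant human IL-2 for the indicated times. Phospho-Akt detected by Western blot, actin as loading control. Three independent experiments.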

The species entered for test [5] is Mus musculus. The experiment in a line: Inhibition of PI3K in C57BL/6 mouse T cells assessed as decrease in Akt phosphorylation at <10 uM after 1 hr by Western blot analysis. The test is classed as cell-based.

Active and inactive are the calls of the source. No cut-off for these calls is given here.

Regarding `CC(C)[C@@H]1CC(=O)c2coc3c2[C@H]1C[C@@H](C)C3=O`, the outcome in the test on T-cell [1] and in the test on T-cell [2] was Active. Besides, the inhibition entry in the test listed under Mus musculus [3] and in the test listed under Mus musculus [4] was “Active” throughout. In the test filed under Mus musculus [5], the inhibition result was “inactive”.
